High-throughput results from PubChem.
The full list was thinned out, with hits kept by preference.
pCIP destab = p/CIP-EGFP fusion destabilizers, primary screen, fluorescence, F442A cells; AID 1984, 2009; 290,000 compounds, 0.01% hits; Q05BA5; decrease of EGFP signal, % at 10 µM; 16 h;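 active = EGFP signal decrease of at least 30% at 10 µM or well 3 SD below plate mean, unless failing retest; inactive = the rest, including hits failing retest or dose response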
Lipid droplet = inhibitors of hepatocyte lipid droplet formation, primary screen, imaging, high-throughput imaging, BODIPY stain. AML12 mouse hepatocytes, oleate lipid droplets. inhibition, % at 6.5 µM. 240,000 compounds, 0.4% hits. AID 1656, 2009;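 active = lipid droplet intensity inhibited by at least 50%, with more than 500 cells counted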
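Test system: AML12 hepatocytes (mouse); reagent: oleate loading, 100 µM; dosing: one dose, 6.5 µM compound; incubation: overnight exposure; signal: fluorescence imaging, 20x objective, two fields per well; read-out basis: % inhibition of corrected integrated BODIPY droplet signal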
Mdm2 ligase inh = MDM2-luciferase reporter signal enhancers, primary screen, MDM2 E3 ligase inhibitor project, cell-based, luminescence, 1536-well | AID 1230, 2008 | 210,000 compounds, 0.11% hits | E3 ubiquitin-protein ligase Mdm2 (Homo sapiens), Q00987 | cell-based MDM2 ubiquitination luciferase reporter, 2 h; 0 = plate control, 100 = twice control, blank-subtracted | signal enhancement, % at 5 µM;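 active = signal enhancement of 30% or more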;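 also: luminescence tracks abundance of the self-degrading MDM2-luciferase fusion protein; higher signal means inhibition of MDM2 E3 ligase activity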
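Material: Stable MDM2–luciferase fusion reporter cells | Amount: 2000 cells seeded into each well | Dosing: One concentration, 5 µM, with 0.2% DMSO | Incubation: 4 h cell settling then 2 h compound exposure, 37 °C | Measured by: Luciferase luminescence | Read-out basis: % enhancement relative to plate controls after blank subtraction | Benchmarks: Control and blank well means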
Hep lipid conf = hepatocyte lipid droplet accumulation inhibitors, confirmation, imaging, AML12 mouse hepatocytes, single concentration, high-content. 870 compounds, 65% hits. inhibition, % at 5.2 µM. AID 463183, 2010. BODIPY lipid droplet imaging; droplets induced with 100 µM oleic acid. shares compounds with Lipid droplet;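 active = inhibition of lipid droplet metric at least 50%, with more than 300 cells in each of four replicates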
AML12 tox img = AML12 hepatocyte cytotoxicity, counter-screen for hepatic lipid droplet formation project, imaging, DAPI nuclear morphology imaging. shares compounds with Lipid droplet. AML12 mouse hepatocytes; active compounds read high; cells fed 100 µM oleate overnight. z-score at 5 µM. 870 compounds, 3% hits. AID 463200, 2010; in the data active = z-score above about 6.3;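 also: compound exposure lasted overnight at 37 °C before fixation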
AML12 tox conf = AML12 hepatocyte cytotoxicity, confirmation, cytotoxicity control for hepatic lipid droplet formation project, cell-based, single concentration. shares compounds with Lipid droplet. AML12 mouse hepatocyte viability, ATP luminescence; cells loaded with 100 µM oleic acid. cytotoxicity, % at 50 µM. 530 tested, under 10 active;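 active = cytotoxicity above 50% in each of four replicates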;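 also: compound exposure lasted overnight at 37 °C before the ATP read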
Hits are given with their value; 0 = inactive; - = no result given.

SMILES	pCIP destab	Lipid droplet	Mdm2 ligase inh	Hep lipid conf	AML12 tox img	others
C=CCn1c(=O)c2ccccc2n2c(SCC(C)=O)nnc12	0	0	-	-	-
CC(=O)/C(N=Nc1ccc(-n2ccc(C(F)(F)F)n2)cc1)=C(\C)O	0	0	0	-	-
Cc1[nH]c2ccc(C(=O)NCCN3CCOCC3)cc2c1C	0	0	-	-	-
CN(C)c1nc(N/N=C/c2c[nH]c3ccccc23)nc(N2CCOCC2)n1	0	131.1	0	86.4	22.2
CC(C)OC(=O)/C(=C/c1ccc2c(c1)c1ccccc1n2C)NC(=O)c1ccccc1	0	53.3	0	96.4	0	AML12 tox conf=0
COc1c(C)cc(Br)cc1C(=O)Nc1cccc(NC(=O)c2ccco2)c1	0	60	0	97	0	AML12 tox conf=0
Cc1ccc(C)c(CN2CCC(CNC(=O)CCc3nnc4ccc(N5CCC(C)CC5)nn34)CC2)c1	0	0	-	-	-
O=Cc1ccc(C(=O)OCC(=O)Nc2ccc(F)cc2F)cc1	0	0	-	-	-
CCOC(=O)C1CCN(C(=S)Nc2ccc(Cl)cc2C)CC1	0	0	0	-	-
CC(=O)Nc1ccc(NC(=O)CCn2c(=S)oc3ccccc32)cc1	0	0	0	-	-
O=C/C=C/c1c(-c2ccccc2)cc2oc3ccccc3cc1-2	0	70.2	-	0	0
CCC(C)(C)NC(=O)C(c1ccc(OC)cc1)N(Cc1ccc(OC)cc1)C(=O)CCC(=O)Nc1cc(C)on1 (centres undefined)	0	0	-	-	-
Cn1cnnc1SCC(=O)NNC(=O)COc1ccc(Cl)cc1	0	0	0	-	-
CCCC(=O)N(Cc1cc(=O)[nH]c2ccccc12)c1cccc(C)c1	0	0	-	-	-
CC(OC(=O)c1cccs1)C(=O)NC1CC1 (centres undefined)	0	0	-	-	-
CCOc1ccc(CCNC(=O)Cn2nc(C)n3cccc3c2=O)cc1OCC	0	78.9	-	103.8	0	AML12 tox conf=0
CCN(C(=O)c1cccc(NC(=O)c2ccccc2)c1)C1CCCCC1	0	0	-	-	-
CCOc1ccc2nc(SCC(=O)c3ccc(O)cc3O)sc2c1	0	-	-	-	-
CCn1c(=O)n(CC)c2cc(N)ccc21	0	54	0	0	0
CCC(C)C(NC(=O)c1ccccc1NC(=O)c1ccc(OC)cc1)C(=O)NCc1ccco1 (centres undefined)	0	70	0	100	0	AML12 tox conf=0
CC1=C(C(=O)NC2CCCc3c2cnn3-c2cccc(C)c2C)OCCO1 (centres undefined)	0	62.8	-	104.9	0	AML12 tox conf=0
COc1ccc(C(=O)CCC(=O)Nc2ccc(N3CCCCC3)cc2)cc1OC	0	91.8	-	108.2	0	AML12 tox conf=0
Cc1ccccc1NC(=O)Cn1c(=O)sc2ccccc21	0	0	0	-	-
Clc1cccc(Nc2ncnc3ccc(Br)cc23)c1	0	-	0	-	-
COc1ccc(C(C)=O)cc1CSc1nnc(Nc2ccc(C)cc2C)s1	0	90.2	0	0	0
SMILES	pCIP destab	Lipid droplet	Mdm2 ligase inh	Hep lipid conf	AML12 tox img	others
Cc1ccc(NC(=O)C2CCCN2c2nn3c(=O)cc(C)nc3s2)cc1 (centres undefined)	0	0	-	-	-
Cn1c2c(c(=O)n3ncnc13)CCCC2	0	0	0	-	-
CCCCn1c(N)c(-c2nc3ccccc3s2)c2c([N+](=O)[O-])nn(C)c(=O)c21	0	0	0	-	-
O=C1CC(C(=O)NC2CCCCC2)C2(CCCCC2)O1 (centres undefined)	0	0	0	-	-
O=C(Nc1nc(-c2cccs2)c(-c2cccs2)s1)C1CCCC1	0	54	0	94	0
CCN(CC)c1ccc(C=C2C(=O)OC3(CCCCC3)OC2=O)cc1	0	0	0	-	-
CCCCn1c(N)c(-c2nc3ccccc3s2)c2c([N+](=O)[O-])nn(CC)c(=O)c21	0	69.1	0	78.1	0	AML12 tox conf=0
CCOc1ccc(CCNC(=O)CS(=O)Cc2nc(-c3ccc(OC)cc3)oc2C)cc1OCC (centres undefined)	0	76	-	81	0	AML12 tox conf=0
Cc1nc2sc(C(=O)Nc3ccccc3)c(N)c2c(C)c1[N+](=O)[O-]	0	0	0	-	-
COc1ccc(OC)c(CNC(=O)c2coc(=O)c3ccccc23)c1	0	0	0	-	-
COC(=O)c1ccc(C(=O)NC2CCCc3c2cnn3-c2ccc(C)c(C)c2)cc1 (centres undefined)	0	0	-	-	-
CCN(CCn1cccn1)C(=O)c1cc(COc2ccc(F)cc2Cl)on1	0	55.2	0	0	0
CCOc1ccc(CCNC(=O)C(C)n2nc(C)n3c(cc4occc43)c2=O)cc1OCC (centres undefined)	0	57.6	0	93.5	0	AML12 tox conf=0
COc1ccc(/C=C(\NC(=O)c2cccs2)C(=O)Nc2ccc(C)cc2)cc1OC	0	0	0	-	-
COCCNC(=O)C(c1ccc(O)cc1)N(Cc1ccco1)C(=O)CCC(=O)Nc1ccccn1 (centres undefined)	0	0	-	-	-
Cn1c(=S)oc2ccccc21	0	0	0	-	-
CCOc1ccc(CCNC(=O)CN2C(=O)NC(CCSC)C2=O)cc1OCC (centres undefined)	0	85.1	0	99.6	0	AML12 tox conf=0
O=C(/C=C/c1ccccc1)NNC1=NS(=O)(=O)c2ccccc21	0	0	0	-	-
COc1ccc(N(C)C(=O)c2cn(CC(C)C)c(=O)c3cc(OC)c(OC)cc23)cc1	0	-	-	-	-
CCN(CC)CCNC(=O)COc1ccc(Cl)cc1Cl	0	-	0	-	-
COc1ccc2nc(N=NC3=C(O)CC(C)(C)CC3=O)sc2c1	0	0	0	-	-
CCn1c(SCC(=O)N/N=C/c2ccc(OC)c(OC)c2)nc2ccccc21	0	0	0	-	-
CCOC(=O)NNC(=O)NCCCCCCNC(=O)NNC(=O)OCC	0	0	0	-	-
CC(C)(CO)NC(=O)C(Cc1ccccc1)N1C(=O)c2ccccc2C1=O (centres undefined)	0	0	-	-	-
CCCCNC(=O)N(O)C1N(/N=C/c2cccs2)C(=S)SC1(C)C (centres undefined)	0	0	0	-	-
CCCCCn1c(N)c(-c2nc3ccccc3s2)c2c([N+](=O)[O-])nn(CC)c(=O)c21	0	71.5	0	73.3	0	AML12 tox conf=0
c1ccc(Oc2cccc(CN3CCCCC3)c2)cc1	0	56.2	0	0	0
